ChEMBL document CHEMBL3102798, “Stapled Vasoactive Intestinal Peptide (VIP) Derivatives Improve VPAC2 Agonism and Glucose-Dependent Insulin Secretion” (ACS Med Chem Lett, 2013)
Calls of active or inactive are those of the source. The calls are words filed in the database; no cut-off is given here. Bridge positions count the residues as written; N and C are the ends. Peptide text beside a SMILES is read from it.

Legend:
[1] = Stability of the compound in phosphate buffer assessed as compound remaining at pH 7.4 after 15 mins by LC-MS-MS analysis in presence of trypsin; assay type: ADME; conditions: phosphate buffer with trypsin, read-out: Stability
[2] = Half life in human at 3.3 pmol/kg/min, iv administered as infusion; assay type: ADME, organism-based; conditions: in vivo
[3] = Apparent passive permeability across apical to basolateral side in human Caco2 cells at 10 uM after 30 to 60 mins by LC/MS analysis; assay type: ADME, cell-based; conditions: Caco-2
[4] = biological target: T1, Vasoactive intestinal polypeptide receptor 2 (Homo sapiens, UniProt P41587); test: Agonist activity at human VPAC2 expressed in CHO Flp-in cells assessed as accumulation of cAMP after 30 mins by TR-FRET assay; assay type: functional, cell-based
T1 sequence (P41587 whole entry): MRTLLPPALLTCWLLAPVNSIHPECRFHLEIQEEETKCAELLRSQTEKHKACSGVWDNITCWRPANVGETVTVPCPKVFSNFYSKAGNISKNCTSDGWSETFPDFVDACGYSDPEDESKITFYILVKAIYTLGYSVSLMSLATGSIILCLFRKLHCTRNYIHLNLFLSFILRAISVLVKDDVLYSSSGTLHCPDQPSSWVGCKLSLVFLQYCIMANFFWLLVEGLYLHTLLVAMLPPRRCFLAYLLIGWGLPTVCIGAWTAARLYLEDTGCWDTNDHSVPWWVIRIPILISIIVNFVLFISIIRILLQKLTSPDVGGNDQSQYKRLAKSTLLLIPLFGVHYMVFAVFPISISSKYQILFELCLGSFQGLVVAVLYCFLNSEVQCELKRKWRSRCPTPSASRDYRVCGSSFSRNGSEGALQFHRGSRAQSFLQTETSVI

Pancreatic islet [5] = test: Induction of 8 mM glucose-induced insulin secretion in Han Wistar rat pancreatic islets at 10 to 100 nM after 2 hrs by HTRF assay; assay type: functional
How it was run: (§1)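 Isolated rat pancreatic islets were incubated with peptide in 8 mM glucose, and insulin secretion was measured. Data are mean ±SE (n > 3), and significance was tested against vehicle-treated samples.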

Pancreatic islet [6] = test: Induction of 8 mM glucose-induced insulin secretion in Han Wistar rat pancreatic islets at 100 nM after 2 hrs by HTRF assay; assay type: functional; how it was run: as §1
Pancreatic islet [7] = test: Induction of 8 mM glucose-induced insulin secretion in Han Wistar rat pancreatic islets after 2 hrs by HTRF assay; assay type: functional
How it was run: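 Isolated rat pancreatic islets were incubated with 8 mM glucose plus peptide over a range of concentrations, and secreted insulin was measured. Data are mean (±SE), n > 3, and were compared with vehicle-treated samples (p < 0.05, 0.01, 0.001).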

Pancreatic islet [8] = test: Induction of 8 mM glucose-induced insulin secretion in Han Wistar rat pancreatic islets at 1 to 100 nM after 2 hrs by HTRF assay; assay type: functional; how it was run: as §1

| remaining at 0.25 h [1] [%] | Papp A→B at 10 µM [3] [×10⁻⁶ cm/s] | EC50 [4] [nM] | Compound | also measured |
| --- | --- | --- | --- | --- |
| 1.5 | < 0.1 | 0.049 | CC[C@H](C)[C@H](NC(=O)[C@H](CO)NC(=O)[C@H](CC(N)=O)NC(=O)[C@H](CC(C)C)NC(=O)[C@H](Cc1ccc(O)cc1)NC(=O)[C@H](CCCCN)NC(=O)[C@H](CCCCN)NC(=O)[C@@H](NC(=O)[C@H](C)NC(=O)[C@]1(C)CCCC/C=C\CCCC[C@](C)(NC(=O)[C@H](CCCNC(=N)N)NC(=O)[C@@H](NC(=O)[C@H](Cc2ccc(O)cc2)NC(=O)[C@H](CC(N)=O)NC(=O)[C@H](CC(=O)O)NC(=O)[C@@H](NC(=O)[C@H](Cc2ccccc2)NC(=O)[C@@H](NC(=O)[C@H](C)NC(=O)[C@H](CC(=O)O)NC(=O)[C@H](CO)NC(=O)[C@@H](N)Cc2cnc[nH]2)C(C)C)[C@@H](C)O)[C@@H](C)O)C(=O)N[C@@H](CCCNC(=N)N)C(=O)N[C@@H](CCCCN)C(=O)N[C@@H](CCC(N)=O)C(=O)N1)C(C)C)C(=O)N[C@@H](CC(C)C)C(=O)N[C@@H](CC(N)=O)C(=O)NCC(=O)N[C@@H](CCCCN)C(=O)O | Activity (Pancreatic islet [5]): Active |
|  |  |  | C=CCCC[C@](C)(NC(=O)[C@H](CCC(N)=O)NC(=O)[C@H](CCCCN)NC(=O)[C@H](CCCNC(=N)N)NC(=O)[C@](C)(CCCC=C)NC(=O)[C@H](CCCNC(=N)N)NC(=O)[C@@H](NC(=O)[C@H](Cc1ccc(O)cc1)NC(=O)[C@H](CC(N)=O)NC(=O)[C@H](CC(=O)O)NC(=O)[C@@H](NC(=O)[C@H](Cc1ccccc1)NC(=O)[C@@H](NC(=O)[C@H](C)NC(=O)[C@H](CC(=O)O)NC(=O)[C@H](CO)NC(=O)[C@@H](N)Cc1cnc[nH]1)C(C)C)[C@@H](C)O)[C@@H](C)O)C(=O)N[C@@H](C)C(=O)N[C@H](C(=O)N[C@@H](CCCCN)C(=O)N[C@@H](CCCCN)C(=O)N[C@@H](Cc1ccc(O)cc1)C(=O)N[C@@H](CC(C)C)C(=O)N[C@@H](CC(N)=O)C(=O)N[C@@H](CO)C(=O)N[C@H](C(=O)N[C@@H](CC(C)C)C(=O)N[C@@H](CC(N)=O)C(=O)NCC(=O)N[C@@H](CCCCN)C(=O)O)[C@@H](C)CC)C(C)C | Activity (Pancreatic islet [6]): Active |
|  |  |  | CC[C@H](C)[C@H](NC(=O)[C@H](CO)NC(=O)[C@H](CC(N)=O)NC(=O)[C@H](CC(C)C)NC(=O)[C@H](Cc1ccc(O)cc1)NC(=O)[C@H](CCCCN)NC(=O)[C@H](CCCCN)NC(=O)[C@@H](NC(=O)[C@H](C)NC(=O)[C@H](CCSC)NC(=O)[C@H](CCC(N)=O)NC(=O)[C@H](CCCCN)NC(=O)[C@H](CCCNC(=N)N)NC(=O)[C@H](CC(C)C)NC(=O)[C@H](CCCNC(=N)N)NC(=O)[C@@H](NC(=O)[C@H](Cc1ccc(O)cc1)NC(=O)[C@H](CC(N)=O)NC(=O)[C@H](CC(=O)O)NC(=O)[C@@H](NC(=O)[C@H](Cc1ccccc1)NC(=O)[C@@H](NC(=O)[C@H](C)NC(=O)[C@H](CC(=O)O)NC(=O)[C@H](CO)NC(=O)[C@@H](N)Cc1cnc[nH]1)C(C)C)[C@@H](C)O)[C@@H](C)O)C(C)C)C(=O)N[C@@H](CC(C)C)C(=O)N[C@@H](CC(N)=O)C(=O)O | Activity (Pancreatic islet [7]): Dose-dependent effect |
|  |  |  | CC[C@H](C)[C@H](NC(=O)[C@H](Cc1ccccc1)NC(=O)[C@H](CCC(=O)O)NC(=O)[C@H](CCCCN)NC(=O)[C@H](C)NC(=O)[C@H](C)NC(=O)[C@H](CCC(N)=O)NC(=O)CNC(=O)[C@H](CCC(=O)O)NC(=O)[C@H](CC(C)C)NC(=O)[C@H](Cc1ccc(O)cc1)NC(=O)[C@H](CO)NC(=O)[C@H](CO)NC(=O)[C@@H](NC(=O)[C@H](CC(=O)O)NC(=O)[C@H](CO)NC(=O)[C@@H](NC(=O)[C@H](Cc1ccccc1)NC(=O)[C@@H](NC(=O)CNC(=O)[C@H](CCC(=O)O)NC(=O)[C@H](C)NC(=O)[C@@H](N)Cc1c[nH]cn1)[C@@H](C)O)[C@@H](C)O)C(C)C)C(=O)N[C@@H](C)C(=O)N[C@@H](Cc1c[nH]c2ccccc12)C(=O)N[C@@H](CC(C)C)C(=O)N[C@H](C(=O)N[C@@H](CCCCN)C(=O)NCC(=O)N[C@@H](CCCN=C(N)N)C(=O)NCC(=O)O)C(C)C | Activity (Pancreatic islet [7]): Dose-dependent effect |
| 0.4 | < 0.1 | 0.1 | CC[C@H](C)[C@H](NC(=O)[C@H](CO)NC(=O)[C@H](CC(N)=O)NC(=O)[C@H](CC(C)C)NC(=O)[C@H](Cc1ccc(O)cc1)NC(=O)[C@@H]1CCCCNC(=O)CC[C@H](NC(=O)[C@H](CCC(N)=O)NC(=O)[C@H](CCCCN)NC(=O)[C@H](CCCNC(=N)N)NC(=O)[C@H](CC(C)C)NC(=O)[C@H](CCCNC(=N)N)NC(=O)[C@@H](NC(=O)[C@H](Cc2ccc(O)cc2)NC(=O)[C@H](CC(N)=O)NC(=O)[C@H](CC(=O)O)NC(=O)[C@@H](NC(=O)[C@H](Cc2ccccc2)NC(=O)[C@@H](NC(=O)[C@H](C)NC(=O)[C@H](CC(=O)O)NC(=O)[C@H](CO)NC(=O)[C@@H](N)Cc2cnc[nH]2)C(C)C)[C@@H](C)O)[C@@H](C)O)C(=O)N[C@@H](C)C(=O)N[C@@H](C(C)C)C(=O)N[C@@H](CCCCN)C(=O)N1)C(=O)N[C@@H](CC(C)C)C(=O)N[C@@H](CC(N)=O)C(=O)NCC(=O)N[C@@H](CCCCN)C(=O)O (H-HSDAVFTDNYTRLRKQEAVKKYLNSILNGK-OH; lactam 17-21) | Activity (Pancreatic islet [5]): Active |
| 0.9 | < 0.1 | 0.38 | H-HSDAVFTDNYTRLRKQEAVKKYLNSILNGK-OH | Activity (Pancreatic islet [6]): Active |
|  |  |  | H-HSDAVFTDNYTRLRKQIAVKKYLNSILNGK-OH | Activity (Pancreatic islet [8]): Active |

| Compound | remaining at 0.25 h [1] [%] | Papp A→B at 10 µM [3] [×10⁻⁶ cm/s] | EC50 [4] [nM] | also measured |
| --- | --- | --- | --- | --- |
| CC[C@H](C)[C@H](NC(=O)[C@H](CO)NC(=O)[C@H](CC(N)=O)NC(=O)[C@H](CC(C)C)NC(=O)[C@H](Cc1ccc(O)cc1)NC(=O)[C@H](CCCCN)NC(=O)[C@H](CCCCN)NC(=O)[C@@H](NC(=O)[C@H](C)NC(=O)[C@H](CCSC)NC(=O)[C@H](CCC(N)=O)NC(=O)[C@H](CCCCN)NC(=O)[C@H](CCCN=C(N)N)NC(=O)[C@H](CC(C)C)NC(=O)[C@H](CCCN=C(N)N)NC(=O)[C@@H](NC(=O)[C@H](Cc1ccc(O)cc1)NC(=O)[C@H](CC(N)=O)NC(=O)[C@H](CC(=O)O)NC(=O)[C@@H](NC(=O)[C@H](Cc1ccccc1)NC(=O)[C@@H](NC(=O)[C@H](C)NC(=O)[C@H](CC(=O)O)NC(=O)[C@H](CO)NC(=O)[C@@H](N)Cc1c[nH]cn1)C(C)C)[C@@H](C)O)[C@@H](C)O)C(C)C)C(=O)N[C@@H](CC(C)C)C(=O)N[C@@H](CC(N)=O)C(N)=O | 0.5 | < 0.1 |  | half-life [2]: < 1 min |
